Assay [1] concerns the target Leukotriene B4 receptor 1 (Homo sapiens, UniProt Q15722). Briefly: Inhibition of [3H]- LTB4 binding on human whole cells. Summed up:
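Intact DMSO-differentiated (1.3%, 3-4 days) human U-937 cells, or isolated human peripheral blood PMNs, 10⁶ cells, incubated in HBSS with 0.1% ovalbumin, 0.2 nM [³H]LTB₄ and compound (0.1 nM-10 μM, 5-8 concentrations in duplicate) for 20 min at 0 °C. Nonspecific binding measured with 1 μM unlabeled LTB₄. Filtration, scintillation counting. Ki from IC50 by Cheng-Prusoff; mean of ≥2 assays.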

The nature of assay [2]: Agonist-induced calcium mobilization using human polymorphonuclear leukocytes. Also on record: concentration or dose not given beside the values.

The results in this text go back to ChEMBL document CHEMBL1126874, “Synthesis of structural analogs of leukotriene B4 and their receptor binding activity” (J Med Chem, 1993).

Leukotriene B4 receptor 1, sequence (Q15722 whole entry): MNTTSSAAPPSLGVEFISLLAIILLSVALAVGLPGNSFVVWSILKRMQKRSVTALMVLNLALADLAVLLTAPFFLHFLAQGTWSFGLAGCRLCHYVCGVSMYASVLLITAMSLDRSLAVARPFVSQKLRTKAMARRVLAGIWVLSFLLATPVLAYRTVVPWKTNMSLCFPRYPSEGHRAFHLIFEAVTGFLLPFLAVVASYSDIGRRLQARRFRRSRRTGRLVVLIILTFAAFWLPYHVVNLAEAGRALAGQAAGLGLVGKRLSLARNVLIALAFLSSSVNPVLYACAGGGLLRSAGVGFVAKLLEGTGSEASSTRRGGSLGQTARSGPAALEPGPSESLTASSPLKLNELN

Usually Ki stands for the equilibrium dissociation constant of an inhibitor or competing ligand from its target. Compound `CCCCCCCCC(O)CCc1cccc(CC(O)c2cccc(C(=O)[O-])c2)n1.[Li+]` (centres undefined) returned an inhibitory constant (Ki) in assay [1] of 0.06 µM. Moreover, the Agonist activity % in assay [2] worked out at 84%. Regarding `CCCCCCCCC(O)/C=C/c1cccc(CC(O)c2cccc(C(=O)[O-])c2)n1.[Li+]` (centres undefined), in assay [2], the Agonist activity % is recorded as 86%. Regarding `CCCCOc1cccc(C(O)/C=C/c2cccc(CC(O)c3cccc(C(=O)[O-])c3)n2)c1.[Li+]` (centres undefined), the Ki in assay [1] came to 0.003 µM. In addition, the Agonist activity % in assay [2] is 56%. For `CCCCCCCCC(O)c1ccc2ccc(CC(O)CCCC(=O)O)nc2c1` (centres undefined) the same measures were 0.9 µM and 63%. For `CCCCCCCCC(O)c1ccc2ccc(CSc3cccc(C(=O)[O-])c3)cc2c1.[Li+]` (centres undefined) the same measures were 9 µM and 23%. For `CCCCCCCCC(O)c1ccc2ccc(C[S+]([O-])c3cccc(C(=O)O)c3)nc2c1` (centres undefined) the same measures were 0.14 µM and 98%. For `CCCCCCCCC(O)c1ccc2ccc(CCc3cccc(C(=O)[O-])c3)nc2c1.[Li+]` (centres undefined), the Ki in assay [1] stood at 0.1 µM. Moreover, the Agonist activity % in assay [2] was 66%. `CCCCCCCCC(O)c1ccc2ccc(CSc3cccc(C(=O)O)c3)nc2c1` (centres undefined) came in with a Ki in assay [1] of 0.6 µM. Moreover, the Agonist activity % in assay [2] came out at 85%.

`CCCCOc1cccc(C(O)CCc2cccc(CC(O)c3cccc(C(=O)[O-])c3)n2)c1.[Li+]` (centres undefined): the affinity in assay [1], expressed as Ki, was 1 µM. In addition, the Agonist activity % in assay [2] is 4%. In the same order, the values of `CCCCCCCCC(O)c1ccc2ccc(C[S+]([O-])c3cccc(C(=O)[O-])c3)cc2c1.[Li+]` (centres undefined) are 0.5 µM and 56%. In assay [1], `CCCCC/C=C\C[C@H](O)/C=C/c1cccc(C[C@H](O)CCCCO)n1` registered an inhibitory constant (Ki) of 0.7 µM. Besides, the Agonist activity % in assay [2] was 100%. In the same order, the values of `CCCCCCCC[C@@H](O)c1ccc2ccc(CCc3cccc(C(=O)[O-])c3)nc2c1.[Li+]` are 0.05 µM and 56%.

`CCCCCCCCC(O)c1ccc2ccc(CC(O)c3cccc(C(=O)[O-])c3)nc2c1.[Li+]` (centres undefined): the affinity in assay [1], expressed as Ki, was 0.01 µM. The Agonist activity % in assay [2] was found to be 74%.

Take `CCCCCCCCC(O)c1ccc2ccc(CCCCCC(=O)O)nc2c1` (centres undefined): the affinity in assay [1], expressed as Ki, was 2.8 µM. Also, the Agonist activity % in assay [2] stood at 58%.

`CCCCCCCCC(O)c1ccc2ccc(/C=C/CCCC(=O)O)nc2c1` (centres undefined) had an inhibition constant (Ki) in assay [1] of 1.4 µM. For the same compound, in assay [2], the Agonist activity % came out at 45%.
